Results from ChEMBL document CHEMBL4368930, “Synthesis and anti-HSV activity of tricyclic penciclovir and hydroxybutylguanine derivatives” (Bioorg Med Chem, 2019).

Experiments:
K562 = test: Cytostatic activity against human K562 cells; assay type: ADME, cell-based
[1] = Cytostatic activity against human DND41 cells; assay type: ADME, cell-based
Human alphaherpesvirus 1 [2] = test: Antiviral activity against thymidine kinase deficient and aciclovir resistant herpes simplex virus 1 KOS infected in HEL cells assessed as reduction in virus-induced cytopathogenicity by microscopic analysis; assay type: functional, organism-based; settings: Human alphaherpesvirus 1, strain KOS
[3] = Cytostatic activity against human HAP1 cells; assay type: ADME, cell-based
Human alphaherpesvirus 1 [4] = test: Antiviral activity against herpes simplex virus 1 KOS infected in HEL cells assessed as reduction in virus-induced cytopathogenicity by microscopic analysis; assay type: functional, organism-based; settings: Human alphaherpesvirus 1, strain KOS
[5] = Cytotoxicity against HEL cells assessed as effect on cell morphology at 0.32 to 200 uM by microscopic analysis; assay type: cell-based; settings: human
HL-60 = test: Cytostatic activity against human HL60 cells; assay type: ADME, cell-based
TERT-RPE1 = test: Cytostatic activity against human hTERT-RPE1 cells; assay type: ADME, cell-based; settings: RPE-1
How it was run: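 Cell proliferation was measured against the number of cells in untreated controls.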

NCI-H460 = test: Cytostatic activity against human NCI-H460 cells; assay type: ADME, cell-based
Human alphaherpesvirus 2 = test: Antiviral activity against herpes simplex virus 2 G infected in HEL cells assessed as reduction in virus-induced cytopathogenicity by microscopic analysis; assay type: functional, organism-based; settings: Human alphaherpesvirus 2, G
How it was run: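 Confluent cell monolayers were inoculated with 100 CCID50 of virus or 20 PFU. After a 1–2 h adsorption, residual virus was removed and cultures were incubated with the test compounds at 200, 40, 8, 1.6 and 0.32 μM. Cytopathicity was scored once it was complete in untreated infected controls.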

Z-138 = test: Cytostatic activity against human Z138 cells; assay type: ADME, cell-based
CAPAN-1 = test: Cytostatic activity against human Capan1 cells; assay type: ADME, cell-based
Human alphaherpesvirus 3 [6] = test: Antiviral activity against Varicella-zoster virus Oka harboring thymidine kinase infected in HEL cells assessed as reduction in virus plaque formation; assay type: functional, organism-based; settings: Human alphaherpesvirus 3, Oka
Human betaherpesvirus 5 [7] = test: Antiviral activity against Human cytomegalovirus AD169 assessed as reduction in virus-induced cytopathogenicity by microscopic analysis; assay type: functional, organism-based; settings: Human betaherpesvirus 5, strain AD169
Human alphaherpesvirus 3 [8] = test: Antiviral activity against thymidine kinase deficient Varicella-zoster virus 07-1 infected in HEL cells assessed as reduction in virus plaque formation; assay type: functional, organism-based; settings: Human alphaherpesvirus 3, 07-1, HEL
Human betaherpesvirus 5 [9] = test: Antiviral activity against Human cytomegalovirus Davis assessed as reduction in virus-induced cytopathogenicity by microscopic analysis; assay type: functional, organism-based; settings: Human betaherpesvirus 5, Davis

Compound	IC50 (K562) [µM]	IC50 [1] [µM]	EC50 (Human alphaherpesvirus 1 [2]) [µM]	IC50 [3] [µM]	EC50 (Human alphaherpesvirus 1 [4]) [µM]	MCC at up to 200 µM [5] [µM]	IC50 (HL-60) [µM]	IC50 (TERT-RPE1) [µM]	IC50 (NCI-H460) [µM]	EC50 (Human alphaherpesvirus 2) [µM]	IC50 (Z-138) [µM]	IC50 (CAPAN-1) [µM]	EC50 (Human alphaherpesvirus 3 [6]) [µM]	EC50 (Human betaherpesvirus 5 [7]) [µM]	EC50 (Human alphaherpesvirus 3 [8]) [µM]	EC50 (Human betaherpesvirus 5 [9]) [µM]
O=c1c2ncn(CCCCO)c2nc2[nH]c(-c3ccc(Cl)cc3)cn12	> 100	> 100	> 100	> 100	> 100	> 100	> 100	> 100	> 100	> 100	> 100	64.4	–	–	–	–
O=c1c2ncn(CCCCO)c2nc2[nH]c(-c3ccccc3)cn12	> 100	> 100	> 100	> 100	> 100	> 100	> 100	> 100	> 100	> 100	> 100	69.1	–	–	–	–
Cc1ccc(-c2cn3c(=O)c4ncn(CCCCO)c4nc3[nH]2)cc1	> 100	> 100	> 100	> 100	> 100	> 100	> 100	> 100	> 100	> 100	> 100	78.9	–	–	–	–
O=c1c2ncn(CCCCO)c2nc2[nH]c(-c3cccs3)cn12	> 100	> 100	> 100	> 100	> 100	> 100	> 100	> 100	> 100	> 100	> 100	> 100	–	–	–	–
O=c1c2ncn(CCC(CO)CO)c2nc2[nH]c(-c3ccc(Cl)cc3)cn12	> 100	> 100	> 100	> 100	> 100	> 100	> 100	> 100	> 100	> 100	> 100	84.8	> 100	> 100	> 100	> 100
O=c1c2ncn(CCC(CO)CO)c2nc2[nH]c(-c3ccc(F)cc3)cn12	> 100	> 100	12	> 100	8.9	> 100	> 100	> 100	> 100	28	> 100	82.8	> 100	> 100	> 100	> 100
O=c1c2ncn(CCCCO)c2nc2[nH]c(-c3ccc(F)cc3)cn12	> 100	> 100	> 100	> 100	> 100	> 100	> 100	> 100	55.5	> 100	> 100	56.1	–	–	–	–
COc1ccc(-c2cn3c(=O)c4ncn(CCCCO)c4nc3[nH]2)cc1	> 100	> 100	> 100	> 100	> 100	> 100	> 100	> 100	> 100	> 100	> 100	98.9	–	–	–	–
O=c1c2ncn(CCC(CO)CO)c2nc2[nH]c(-c3ccccc3)cn12	> 100	> 100	> 100	> 100	> 100	> 100	> 100	78.6	> 100	> 100	> 100	58.3	> 100	> 100	> 100	> 100
O=c1c2ncn(CCCCO)c2nc2[nH]c(-c3ccc4c(c3)OCO4)cn12	> 100	> 100	> 100	> 100	> 100	> 100	> 100	> 100	> 100	> 100	> 100	92.8	–	–	–	–
O=c1c2ncn(CCCCO)c2nc2[nH]c(-c3ccc(C(F)(F)F)cc3)cn12	> 100	> 100	> 100	63.8	> 100	> 100	> 100	> 100	52.5	> 100	> 100	36.1	–	–	–	–
Cc1ccc(-c2cn3c(=O)c4ncn(CCC(CO)CO)c4nc3[nH]2)cc1	> 100	> 100	> 100	> 100	> 100	> 100	> 100	> 100	> 100	> 100	> 100	> 100	63.1	> 100	> 100	> 100
Nc1nc2c(ncn2COCCO)c(=O)[nH]1 [ACYCLOVIR]	–	–	100	–	0.9	> 250	–	–	–	0.9	–	–	–	–	–	–
O=c1[nH]c(=O)n([C@H]2C[C@H](O)[C@@H](CO)O2)cc1/C=C/Br [BRIVUDINE]	–	–	14	–	–	> 250	–	–	–	> 250	–	–	0.037	–	7.9	–
Nc1ccn(C[C@@H](CO)OCP(=O)(O)O)c(=O)n1 [CIDOFOVIR]	–	–	5	–	–	> 250	–	–	–	–	–	–	–	0.72	–	–
CC(=O)O[C@@]12CO[C@@H]1C[C@H](O)[C@@]1(C)C(=O)[C@H](O)C3=C(C)[C@@H](OC(=O)[C@H](O)[C@@H](NC(=O)OC(C)(C)C)c4ccccc4)C[C@@](O)([C@@H](OC(=O)c4ccccc4)[C@H]21)C3(C)C [DOCETAXEL ANHYDROUS]	0.003	1.63	–	1.19	–	–	0.00194	25	0.89	–	0.003	0.95	–	–	–	–
COc1cc([C@@H]2c3cc4c(cc3[C@@H](O[C@@H]3O[C@@H]5CO[C@@H](C)O[C@H]5[C@H](O)[C@H]3O)[C@H]3COC(=O)[C@H]23)OCO4)cc(OC)c1O [ETOPOSIDE]	0.54	0.06	–	0.04	–	–	0.03	0.23	1.35	–	1.06	0.15	–	–	–	–
Nc1nc2c(ncn2COC(CO)CO)c(=O)[nH]1 [GANCICLOVIR]	–	–	–	–	–	> 250	–	–	–	0.4	–	–	–	–	–	–
CN[C@@H]1C[C@H]2O[C@@](C)([C@@H]1OC)n1c3ccccc3c3c4c(c5c6ccccc6n2c5c31)C(=O)NC4 [STAUROSPORINE]	–	–	–	–	–	–	–	0.25	–	–	–	–	–	–	–	–
